Experimental data: ChEMBL document CHEMBL2380239, “Novel ROS-activated agents utilize a tethered amine to selectively target acute myeloid leukemia” (Bioorg Med Chem Lett, 2013)

Tests used:
HCT-116 = experiment: Growth inhibition of human HCT116 cells after 48 hrs by sulforhodamine B assay; type: functional; conditions: HCT-116, 48 h
How it was run: (§1)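 Run in the National Cancer Institute 60-cell-line panel screen. Viability was read by sulforhodamine B staining of total protein content, so it reflects cell number rather than metabolic activity. Values are reported as GI50.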

HT-29 = experiment: Growth inhibition of human HT-29 cells after 48 hrs by sulforhodamine B assay; type: functional; conditions: HT-29, 48 h; how it was run: as §1
SK-MEL-5 = experiment: Growth inhibition of human SK-MEL-5 cells after 48 hrs by sulforhodamine B assay; type: functional; conditions: SK-MEL-5, 48 h; how it was run: as §1
MOLT-4 = experiment: Growth inhibition of human MOLT4 cells after 48 hrs by sulforhodamine B assay; type: functional; conditions: MOLT-4, 48 h; how it was run: as §1
MDA-MB-435 = experiment: Growth inhibition of human MDA-MB-435 cells after 48 hrs by sulforhodamine B assay; type: functional; conditions: MDA-MB-435, 48 h; how it was run: as §1
SF-268 = experiment: Growth inhibition of human SF268 cells after 48 hrs by sulforhodamine B assay; type: functional; conditions: SF-268, 48 h; how it was run: as §1
[1] = Cytotoxicity against human MA9.3 cells after 48 hrs by MTT assay; type: functional, cell-based
How it was run: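 Non-transformed human CD34+ blood stem/progenitor cells from umbilical cord blood were run alongside MA9.3, an AML line made by introducing the MLL-AF9 oncogene into human CD34+ cells. IC50 was determined on each cell type. Therapeutic index is the ratio between the MA9.3 and CD34+ IC50 values.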

NCI-H522 = experiment: Growth inhibition of human NCI-H522 cells after 48 hrs by sulforhodamine B assay; type: functional; conditions: NCI-H522, 48 h; how it was run: as §1
786-0 = experiment: Growth inhibition of human 786-0 cells after 48 hrs by sulforhodamine B assay; type: functional; conditions: 786-0, 48 h; how it was run: as §1
SNB-75 = experiment: Growth inhibition of human SNB75 cells after 48 hrs by sulforhodamine B assay; type: functional; conditions: SNB-75, 48 h
How it was run: (§2)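 Run within the National Cancer Institute 60-cell-line panel. Viability was read by sulforhodamine B staining of total cellular protein, as a measure of cell number rather than metabolic activity. GI50 values were taken from the panel data.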

MCF7 = experiment: Growth inhibition of human MCF7 cells after 48 hrs by sulforhodamine B assay; type: functional; conditions: MCF7, 48 h; how it was run: as §1
HOP-62 = experiment: Growth inhibition of human HOP62 cells after 48 hrs by sulforhodamine B assay; type: functional; conditions: HOP-62, 48 h; how it was run: as §1
Hs-578T = experiment: Growth inhibition of human Hs578T cells after 48 hrs by sulforhodamine B assay; type: functional; how it was run: as §1
OVCAR-5 = experiment: Growth inhibition of human OVCAR5 cells after 48 hrs by sulforhodamine B assay; type: functional; conditions: OVCAR-5, 48 h; how it was run: as §1
UO-31 = experiment: Growth inhibition of human UO31 cells after 48 hrs by sulforhodamine B assay; type: functional; conditions: UO-31, 48 h; how it was run: as §2
SF-539 = experiment: Growth inhibition of human SF539 cells after 48 hrs by sulforhodamine B assay; type: functional; conditions: SF-539, 48 h; how it was run: as §1
CAKI-1 = experiment: Growth inhibition of human CAKI-1 cells after 48 hrs by sulforhodamine B assay; type: functional; conditions: CAKI-1, 48 h; how it was run: as §1
NCI-H23 = experiment: Growth inhibition of human NCI-H23 cells after 48 hrs by sulforhodamine B assay; type: functional; conditions: NCI-H23, 48 h; how it was run: as §1
LOX IMVI = experiment: Growth inhibition of human LOXIMVI cells after 48 hrs by sulforhodamine B assay; type: functional; how it was run: as §1
MDA-MB-231 = experiment: Growth inhibition of human MDA-MB-231 cells after 48 hrs by sulforhodamine B assay; type: functional; conditions: MDA-MB-231, 48 h; how it was run: as §1
SK-MEL-28 = experiment: Growth inhibition of human SK-MEL-28 cells after 48 hrs by sulforhodamine B assay; type: functional; conditions: SK-MEL-28, 48 h; how it was run: as §1
SNB-19 = experiment: Growth inhibition of human SNB19 cells after 48 hrs by sulforhodamine B assay; type: functional; conditions: SNB-19, 48 h; how it was run: as §2
NCI-H226 = experiment: Growth inhibition of human NCI-H226 cells after 48 hrs by sulforhodamine B assay; type: functional; conditions: NCI-H226, 48 h; how it was run: as §1
SN12C = experiment: Growth inhibition of human SN12C cells after 48 hrs by sulforhodamine B assay; type: functional; how it was run: as §2
[2] = Therapeutic index, ratio of IC50 for human CD34-positive blood stem/progenitor cells to IC50 for human MA9.3 cells; conditions: CD34-positive blood stem/progenitor cells versus MA9.3 cells, read-out: Ratio IC50
How it was run: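 Cytotoxicity was measured in parallel on non-cancerous human CD34+ blood stem/progenitor cells (UCB) and on the MA9.3 AML line, which was made by introducing the MLL-AF9 oncogene into human CD34+ cells. The index is IC50 in CD34+ cells divided by IC50 in MA9.3, reported as mean ± error.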

RXF 393 = experiment: Growth inhibition of human RXF393 cells after 48 hrs by sulforhodamine B assay; type: functional; conditions: RXF 393, 48 h; how it was run: as §1
IGROV-1 = experiment: Growth inhibition of human IGROV1 cells after 48 hrs by sulforhodamine B assay; type: functional; conditions: IGROV-1, 48 h; how it was run: as §1
KM12 = experiment: Growth inhibition of human KM12 cells after 48 hrs by sulforhodamine B assay; type: functional; conditions: KM12, 48 h; how it was run: as §1
PC-3 = experiment: Growth inhibition of human PC3 cells after 48 hrs by sulforhodamine B assay; type: functional; conditions: PC-3, 48 h; how it was run: as §1
SW-620 = experiment: Growth inhibition of human SW620 cells after 48 hrs by sulforhodamine B assay; type: functional; conditions: SW-620, 48 h; how it was run: as §2
BT-549 = experiment: Growth inhibition of human BT549 cells after 48 hrs by sulforhodamine B assay; type: functional; conditions: BT-549, 48 h; how it was run: as §1
OVCAR-4 = experiment: Growth inhibition of human OVCAR4 cells after 48 hrs by sulforhodamine B assay; type: functional; conditions: OVCAR-4, 48 h; how it was run: as §1
COLO 205 = experiment: Growth inhibition of human COLO205 cells after 48 hrs by sulforhodamine B assay; type: functional; conditions: COLO 205, 48 h; how it was run: as §1
[3] = Growth inhibition of human HCC2998 cells after 48 hrs by sulforhodamine B assay; type: functional; conditions: HCC 2998, 48 h; how it was run: as §1
DU-145 = experiment: Growth inhibition of human DU145 cells after 48 hrs by sulforhodamine B assay; type: functional; conditions: DU-145, 48 h; how it was run: as §1
M14 = experiment: Growth inhibition of human M14 cells after 48 hrs by sulforhodamine B assay; type: functional; conditions: M14, 48 h; how it was run: as §1
[4] = Growth inhibition of human NCI-ADR-RES cells after 48 hrs by sulforhodamine B assay; type: functional; how it was run: as §1
HOP-92 = experiment: Growth inhibition of human HOP92 cells after 48 hrs by sulforhodamine B assay; type: functional; conditions: HOP-92, 48 h; how it was run: as §1
RPMI-8226 = experiment: Growth inhibition of human RPMI8226 cells after 48 hrs by sulforhodamine B assay; type: functional; conditions: RPMI-8226, 48 h; how it was run: as §1
T47D = experiment: Growth inhibition of human T47D cells after 48 hrs by sulforhodamine B assay; type: functional; how it was run: as §2
UACC-257 = experiment: Growth inhibition of human UACC257 cells after 48 hrs by sulforhodamine B assay; type: functional; conditions: UACC-257, 48 h; how it was run: as §2
NCI-H322M = experiment: Growth inhibition of human NCI-H322M cells after 48 hrs by sulforhodamine B assay; type: functional; how it was run: as §1
HCT-15 = experiment: Growth inhibition of human HCT15 cells after 48 hrs by sulforhodamine B assay; type: functional; conditions: HCT-15, 48 h; how it was run: as §1

Oc1ccc(OCCN(CCOc2ccc(O)cc2)c2ccccc2)cc1
GI50 (HCT-116): 4.1 µM
GI50 (HT-29): 14.5 µM
GI50 (SK-MEL-5): 2.6 µM
GI50 (MOLT-4): 1.3 µM
GI50 (MDA-MB-435): 2.6 µM
GI50 (SF-268): 3.2 µM
IC50 [1]: 3 µM
GI50 (NCI-H522): 2 µM
GI50 (786-0): 3.6 µM
GI50 (SNB-75): 5.3 µM
GI50 (MCF7): 2.2 µM
GI50 (HOP-62): 8.9 µM
GI50 (Hs-578T): 14.5 µM
GI50 (OVCAR-5): 11.5 µM
GI50 (UO-31): 1.5 µM
GI50 (SF-539): 2.8 µM
GI50 (CAKI-1): 0.4 µM
GI50 (NCI-H23): 2.1 µM
GI50 (LOX IMVI): 2.2 µM
GI50 (MDA-MB-231): 0.9 µM
GI50 (SK-MEL-28): 14.8 µM
GI50 (SNB-19): 11.2 µM
GI50 (NCI-H226): 11.2 µM
GI50 (SN12C): 4.7 µM
selectivity ratio [2]: 5.3
GI50 (RXF 393): 2.6 µM
GI50 (IGROV-1): 3.6 µM
GI50 (KM12): 4.7 µM
GI50 (PC-3): 6 µM
GI50 (SW-620): 10 µM
GI50 (BT-549): 6.6 µM
GI50 (OVCAR-4): 10.5 µM
GI50 (COLO 205): 20 µM
GI50 [3]: 4.7 µM
GI50 (DU-145): 3.2 µM
GI50 (M14): 1.6 µM
GI50 [4]: 1.2 µM
GI50 (HOP-92): 3.7 µM
GI50 (RPMI-8226): 3.8 µM
GI50 (T47D): 10.2 µM
GI50 (UACC-257): 12.6 µM
GI50 (NCI-H322M): 11 µM
GI50 (HCT-15): 10 µM

CN(CCCOc1ccc(O)cc1)c1ccccc1
GI50 (HCT-116): 3.5 µM
GI50 (HT-29): 5.6 µM
GI50 (SK-MEL-5): 2.1 µM
GI50 (MOLT-4): 2 µM
GI50 (MDA-MB-435): 6.6 µM
GI50 (SF-268): 2.2 µM
IC50 [1]: 0.7 µM
GI50 (NCI-H522): 2.8 µM
GI50 (786-0): 1.9 µM
GI50 (SNB-75): 3 µM
GI50 (MCF7): 2.6 µM
GI50 (HOP-62): 10.5 µM
GI50 (Hs-578T): 3.1 µM
GI50 (OVCAR-5): 7.8 µM
GI50 (UO-31): 0.4 µM
GI50 (SF-539): 0.6 µM
GI50 (CAKI-1): 0.3 µM
GI50 (NCI-H23): 3 µM
GI50 (LOX IMVI): 2.8 µM
GI50 (MDA-MB-231): 6.9 µM
GI50 (SK-MEL-28): 12.3 µM
GI50 (SNB-19): 7.9 µM
GI50 (NCI-H226): 10.5 µM
GI50 (SN12C): 3.1 µM
selectivity ratio [2]: 7.7
GI50 (RXF 393): 2.1 µM
GI50 (IGROV-1): 4.1 µM
GI50 (KM12): 4.3 µM
GI50 (PC-3): 2.1 µM
GI50 (SW-620): 1.3 µM
GI50 (BT-549): 1.7 µM
GI50 (OVCAR-4): 11.7 µM
GI50 (COLO 205): 13.8 µM
GI50 [3]: 11.2 µM
GI50 (DU-145): 2.8 µM
GI50 (M14): 1.7 µM
GI50 [4]: 1.5 µM
GI50 (HOP-92): 0.5 µM
GI50 (RPMI-8226): 1.2 µM
GI50 (T47D): 4.6 µM
GI50 (UACC-257): 8.1 µM
GI50 (NCI-H322M): 12.6 µM
GI50 (HCT-15): 3.5 µM
